Results published in ChEMBL document CHEMBL2034845, “Synthesis and in vitro characterization of trans- and cis-[(18)F]-4-methylbenzyl 4-[(pyrimidin-2-ylamino)methyl]-3-fluoropiperidine-1-carboxylates as new potential PET radiotracer candidates for the NR2B subtype N-methyl-D-aspartate receptor” (Eur J Med Chem, 2012).

Tests used:
[1] = system: Thalamus; assay: Drug uptake in Sprague-Dawley rat thalamus at 8 nM after 90 mins by autoradiography analysis; type: ADME, tissue-based; details: 1.5 h, 0.008 µM
[2] = system: Hippocampus; assay: Drug uptake in Sprague-Dawley rat hippocampus at 8 nM after 90 mins by autoradiography analysis; type: ADME, tissue-based; details: 1.5 h, 0.008 µM
[3] = system: Nucleic Acid; assay: Ratio of drug uptake in […] in Sprague-Dawley rat at 8 nM after 90 mins by autoradiography analysis; type: ADME, tissue-based; details: 1.5 h, 0.008 µM
[4] = system: Cortex; assay: Drug uptake in Sprague-Dawley rat cortex at 8 nM after 90 mins by autoradiography analysis; type: ADME, tissue-based; details: 1.5 h, 0.008 µM
[5] = system: Brain; assay: Drug uptake in Sprague-Dawley rat brain at 8 nM after 90 mins by autoradiography analysis in presence of 10 uM Ro 256981; type: ADME, tissue-based; details: 1.5 h, 0.008 µM
[6] = target: T1, Glutamate receptor ionotropic, NMDA 2B (Rattus norvegicus, UniProt Q00960); assay: Binding affinity to NMDAR NR2B in Sprague-Dawley rat brain cortex; type: tissue-based
T1 sequence (Q00960 whole entry): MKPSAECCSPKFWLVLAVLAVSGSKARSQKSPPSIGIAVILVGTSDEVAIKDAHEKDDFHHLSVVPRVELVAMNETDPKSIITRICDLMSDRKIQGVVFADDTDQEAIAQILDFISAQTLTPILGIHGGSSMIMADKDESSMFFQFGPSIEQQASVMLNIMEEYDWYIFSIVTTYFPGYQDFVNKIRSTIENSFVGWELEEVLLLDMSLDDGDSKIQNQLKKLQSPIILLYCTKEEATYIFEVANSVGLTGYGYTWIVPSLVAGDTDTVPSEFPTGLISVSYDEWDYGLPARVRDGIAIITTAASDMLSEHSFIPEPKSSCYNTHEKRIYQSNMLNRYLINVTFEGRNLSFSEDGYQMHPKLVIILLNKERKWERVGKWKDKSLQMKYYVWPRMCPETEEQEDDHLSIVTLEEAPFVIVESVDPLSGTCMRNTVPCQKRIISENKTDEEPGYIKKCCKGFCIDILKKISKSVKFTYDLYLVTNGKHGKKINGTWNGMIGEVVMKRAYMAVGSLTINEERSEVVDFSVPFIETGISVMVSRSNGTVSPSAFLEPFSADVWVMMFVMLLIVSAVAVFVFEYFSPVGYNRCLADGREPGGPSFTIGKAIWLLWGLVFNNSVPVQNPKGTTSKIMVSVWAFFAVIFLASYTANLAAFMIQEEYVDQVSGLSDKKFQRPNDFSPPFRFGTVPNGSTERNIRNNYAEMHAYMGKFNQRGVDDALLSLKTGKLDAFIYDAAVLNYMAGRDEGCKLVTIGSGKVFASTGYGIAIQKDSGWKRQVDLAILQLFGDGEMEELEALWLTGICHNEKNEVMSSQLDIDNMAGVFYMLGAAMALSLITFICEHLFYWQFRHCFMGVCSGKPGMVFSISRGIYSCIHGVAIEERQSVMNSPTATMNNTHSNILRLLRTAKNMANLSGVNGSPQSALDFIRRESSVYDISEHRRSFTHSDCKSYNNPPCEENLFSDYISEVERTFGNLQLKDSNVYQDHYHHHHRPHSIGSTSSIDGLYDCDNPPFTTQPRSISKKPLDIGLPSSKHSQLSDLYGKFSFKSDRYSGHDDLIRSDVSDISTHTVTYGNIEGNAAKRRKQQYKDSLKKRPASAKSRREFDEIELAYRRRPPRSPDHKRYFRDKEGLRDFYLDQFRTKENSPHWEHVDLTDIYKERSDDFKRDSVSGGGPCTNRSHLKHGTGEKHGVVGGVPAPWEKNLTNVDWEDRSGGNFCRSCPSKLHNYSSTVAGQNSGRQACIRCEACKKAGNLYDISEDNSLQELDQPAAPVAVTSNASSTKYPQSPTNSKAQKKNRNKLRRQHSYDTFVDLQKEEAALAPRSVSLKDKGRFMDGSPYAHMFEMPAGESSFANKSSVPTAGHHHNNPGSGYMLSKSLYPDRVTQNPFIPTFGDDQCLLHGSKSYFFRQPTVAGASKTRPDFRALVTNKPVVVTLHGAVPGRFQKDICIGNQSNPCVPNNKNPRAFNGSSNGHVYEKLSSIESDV
In short: (§1)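 Saturation binding on mounted rat brain tissue sections. Sections were pre-incubated twice for 10 min at r.t. in 50 mM Tris-HCl pH 7.4 with 10 mM EDTA, then exposed to free [18F] ligand at 0.15–48 nM. Washes were 5, 5 and 15 min in 50 mM Tris-HCl pH 7.4 at 4 °C, followed by a cold distilled-water dip and drying on a hot plate. Autoradiographic optical densities (DLU/mm²) were converted with spiked brain-homogenate standards. Specific binding was taken as total minus nonspecific for each region. Kd and Bmax were obtained from Scatchard plots.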

[7] = target: T1, Glutamate receptor ionotropic, NMDA 2B; assay: Binding affinity to NMDAR NR2B in Sprague-Dawley rat brain hippocampus; type: tissue-based; in short: as §1
[8] = target: T1, Glutamate receptor ionotropic, NMDA 2B; assay: Binding affinity to NMDAR NR2B in Sprague-Dawley rat brain striatum; type: tissue-based; in short: as §1
[9] = target: T1, Glutamate receptor ionotropic, NMDA 2B; assay: Binding affinity to NMDAR NR2B in Sprague-Dawley rat brain thalamus; type: tissue-based; in short: as §1
[10] = target: T1, Glutamate receptor ionotropic, NMDA 2B; assay: Binding affinity to NMDAR NR2B in Sprague-Dawley rat brain olfactory tubercle; type: tissue-based; in short: as §1
[11] = Drug uptake in Sprague-Dawley rat olfactory tubercle at 8 nM after 90 mins by autoradiography analysis; type: ADME, tissue-based; details: 1.5 h, 0.008 µM
[12] = Lipophilicity, log D of the compound in octanol-[…] at 10 uM after 40 mins by shake flask method; type: physicochemical
In short: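 Shake-flask method. Tubes held 1 mL octanol and 1 mL […] buffer plus [18F] tracer, were stirred for 40 min and centrifuged for 5 min. Two 100 µL aliquots from each phase were gamma-counted. logD7.4 was calculated from the ratio of octanol to aqueous radioactivity. Four tubes were used.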

[13] = system: Cerebellum; assay: Drug uptake in Sprague-Dawley rat cerebellum at 8 nM after 90 mins by autoradiography analysis; type: ADME, tissue-based; details: 1.5 h, 0.008 µM
[14] = Drug uptake in Sprague-Dawley rat forebrain at 8 nM after 90 mins by autoradiography analysis; details: 1.5 h, 0.008 µM
[15] = system: Striatum; assay: Binding to Sprague-Dawley rat striatum sections at 8 nM after 90 mins by autoradiography analysis; details: in vitro, 1.5 h, 0.008 µM
[16] = target: Glutamate receptor ionotropic, NMDA 2B (Rattus norvegicus) (UniProt Q00960); assay: Binding affinity to NMDAR NR2B in Sprague-Dawley rat brain cortex assessed per mg of protein; type: tissue-based; details: tested as the 18F-labelled form; in short: as §1
Sequence of Glutamate receptor ionotropic, NMDA 2B (Rattus norvegicus) (Q00960 27-1482 limits assumed): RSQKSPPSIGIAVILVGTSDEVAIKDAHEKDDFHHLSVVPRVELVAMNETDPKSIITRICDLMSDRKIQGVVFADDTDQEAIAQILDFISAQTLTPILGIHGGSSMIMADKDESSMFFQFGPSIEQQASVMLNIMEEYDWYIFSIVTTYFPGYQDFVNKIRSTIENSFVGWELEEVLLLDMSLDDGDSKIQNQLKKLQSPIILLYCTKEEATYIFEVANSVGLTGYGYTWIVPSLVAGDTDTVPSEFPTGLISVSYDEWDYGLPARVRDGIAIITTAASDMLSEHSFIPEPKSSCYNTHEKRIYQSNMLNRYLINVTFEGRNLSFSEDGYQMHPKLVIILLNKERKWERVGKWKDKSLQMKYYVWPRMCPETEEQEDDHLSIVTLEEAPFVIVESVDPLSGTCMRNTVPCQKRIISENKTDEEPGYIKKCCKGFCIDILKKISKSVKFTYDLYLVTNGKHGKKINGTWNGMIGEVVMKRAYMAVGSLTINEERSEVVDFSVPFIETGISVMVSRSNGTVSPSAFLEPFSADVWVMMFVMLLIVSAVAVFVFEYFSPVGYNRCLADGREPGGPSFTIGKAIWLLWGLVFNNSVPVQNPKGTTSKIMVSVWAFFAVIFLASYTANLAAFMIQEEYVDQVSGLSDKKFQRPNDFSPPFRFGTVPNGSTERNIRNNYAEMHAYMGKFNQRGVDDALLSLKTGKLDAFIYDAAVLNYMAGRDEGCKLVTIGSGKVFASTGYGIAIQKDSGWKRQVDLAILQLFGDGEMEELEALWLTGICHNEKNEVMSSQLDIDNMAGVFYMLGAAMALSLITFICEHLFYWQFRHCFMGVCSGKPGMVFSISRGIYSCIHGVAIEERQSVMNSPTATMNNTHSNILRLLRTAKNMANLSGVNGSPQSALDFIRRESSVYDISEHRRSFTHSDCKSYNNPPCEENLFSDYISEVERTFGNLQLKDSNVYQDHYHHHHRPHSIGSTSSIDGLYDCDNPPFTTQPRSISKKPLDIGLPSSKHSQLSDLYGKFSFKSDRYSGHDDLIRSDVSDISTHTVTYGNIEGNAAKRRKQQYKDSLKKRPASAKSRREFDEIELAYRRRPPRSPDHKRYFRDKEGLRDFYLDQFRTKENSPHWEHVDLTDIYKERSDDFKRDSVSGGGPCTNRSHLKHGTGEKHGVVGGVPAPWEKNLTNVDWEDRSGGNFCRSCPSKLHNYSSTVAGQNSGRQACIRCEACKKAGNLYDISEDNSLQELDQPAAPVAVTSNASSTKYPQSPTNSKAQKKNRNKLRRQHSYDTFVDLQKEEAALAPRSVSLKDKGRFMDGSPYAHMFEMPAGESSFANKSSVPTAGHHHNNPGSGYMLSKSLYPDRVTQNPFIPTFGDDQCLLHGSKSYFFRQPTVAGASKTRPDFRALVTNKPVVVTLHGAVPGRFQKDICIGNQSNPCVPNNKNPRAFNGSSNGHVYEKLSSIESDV

[17] = target: Glutamate receptor ionotropic, NMDA 2B (Rattus norvegicus) (UniProt Q00960); assay: Binding affinity to NMDAR NR2B in Sprague-Dawley rat brain hippocampus assessed per mg of protein; type: tissue-based; details: tested as the 18F-labelled form; in short: as §1
[18] = target: Glutamate receptor ionotropic, NMDA 2B (Rattus norvegicus) (UniProt Q00960); assay: Binding affinity to NMDAR NR2B in Sprague-Dawley rat brain striatum assessed per mg of protein; type: tissue-based; details: tested as the 18F-labelled form; in short: as §1
[19] = target: Glutamate receptor ionotropic, NMDA 2B (Rattus norvegicus) (UniProt Q00960); assay: Binding affinity to NMDAR NR2B in Sprague-Dawley rat brain thalamus assessed per mg of protein; type: tissue-based; details: tested as the 18F-labelled form; in short: as §1
[20] = target: Glutamate receptor ionotropic, NMDA 2B (Rattus norvegicus) (UniProt Q00960); assay: Binding affinity to NMDAR NR2B in Sprague-Dawley rat brain olfactory tubercle assessed per mg of protein; type: tissue-based; details: tested as the 18F-labelled form; in short: as §1
[21] = target: Glutamate receptor ionotropic, NMDA 2B (Rattus norvegicus) (UniProt Q00960); assay: Ratio of Bmax to Kd at NMDAR NR2B in Sprague-Dawley rat brain cortex; details: tested as the 18F-labelled form
In short: (§2)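 Bmax/Kd ratio for each brain region. Bmax and Kd came from Scatchard analysis of specific autoradiographic binding on rat brain sections. Free [18F] ligand ran from 0.15 to 48 nM, with Tris-HCl pH 7.4 pre-incubation and cold washes. Radioactivity was calibrated against spiked tissue-homogenate standards.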

[22] = target: Glutamate receptor ionotropic, NMDA 2B (Rattus norvegicus) (UniProt Q00960); assay: Ratio of Bmax to Kd at NMDAR NR2B in Sprague-Dawley rat brain hippocampus; type: tissue-based; details: tested as the 18F-labelled form; in short: as §2
[23] = target: Glutamate receptor ionotropic, NMDA 2B (Rattus norvegicus) (UniProt Q00960); assay: Ratio of Bmax to Kd at NMDAR NR2B in Sprague-Dawley rat brain striatum; type: tissue-based; details: tested as the 18F-labelled form; in short: as §2
[24] = target: Glutamate receptor ionotropic, NMDA 2B (Rattus norvegicus) (UniProt Q00960); assay: Ratio of Bmax to Kd at NMDAR NR2B in Sprague-Dawley rat brain thalamus; type: tissue-based; details: tested as the 18F-labelled form; in short: as §2
[25] = target: Glutamate receptor ionotropic, NMDA 2B (Rattus norvegicus) (UniProt Q00960); assay: Ratio of Bmax to Kd at NMDAR NR2B in Sprague-Dawley rat brain olfactory tubercle; type: tissue-based; details: tested as the 18F-labelled form; in short: as §2

Q: With `Cc1ccc(COC(=O)N2CC[C@H](CNc3ncccn3)[C@H]([18F])C2)cc1` (racemic) as the molecule, how does the Drug uptake [1] read?
A: 76%

Q: What about the Drug uptake [2] of the same molecule?
A: 91%

Q: And the Ratio [3]?
A: 12.1

Q: What about the Drug uptake [4] of the same molecule?
A: Active

Q: And the Drug uptake [5]?
A: Not Active

Q: What about the Kd [6] of the same molecule?
A: 9.8 nM

Q: And the Kd [7]?
A: 9.1 nM

Q: What about the Kd [8] of the same molecule?
A: 9.3 nM

Q: And the Kd [9]?
A: 15.2 nM

Q: What about the Kd [10] of the same molecule?
A: 5.9 nM

Q: And the Drug uptake [11]?
A: Not Active

Q: What about the logD at 40 min, 10 µM [12] of the same molecule?
A: 2.8

Q: And the Drug uptake [13]?
A: Not Active

Q: And the Drug uptake [14]?
A: Active

Q: What about the Drug uptake [15] of the same molecule?
A: Active

Q: For `Cc1ccc(COC(=O)N2CC[C@@H](CNc3ncccn3)[C@H]([18F])C2)cc1` (racemic), which Drug uptake [1] is on record?
A: 62%

Q: What about the Drug uptake [2] of the same molecule?
A: 84%

Q: And the Ratio [3]?
A: 6.4

Q: And the Drug uptake [4]?
A: Active

Q: And the Drug uptake [5]?
A: Not Active

Q: What about the Kd [6] of the same molecule?
A: 3.2 nM

Q: What about the Kd [7] of the same molecule?
A: 7.1 nM

Q: What about the Kd [8] of the same molecule?
A: 5.1 nM

Q: And the Kd [9]?
A: 5.4 nM

Q: What about the Kd [10] of the same molecule?
A: 1.9 nM

Q: And the Drug uptake [11]?
A: Not Active

Q: What about the logD at 40 min, 10 µM [12] of the same molecule?
A: 2.66

Q: And the Drug uptake [13]?
A: Not Active

Q: And the Drug uptake [14]?
A: Active

Q: And the Drug uptake [15]?
A: Active

Q: With `Cc1ccc(COC(=O)N2CC[C@@H](CNc3ncccn3)[C@H](F)C2)cc1` (racemic) as the molecule, how does the Bmax [16] read?
A: 0.77 pmol

Q: And the Bmax [17]?
A: 1.58 pmol

Q: What about the Bmax [18] of the same molecule?
A: 1.05 pmol

Q: What about the Bmax [19] of the same molecule?
A: 0.86 pmol

Q: And the Bmax [20]?
A: 0.69 pmol

Q: What about the Ratio [21] of the same molecule?
A: 25

Q: What about the Ratio [22] of the same molecule?
A: 22

Q: What about the Ratio [23] of the same molecule?
A: 21

Q: And the Ratio [24]?
A: 17

Q: What about the Ratio [25] of the same molecule?
A: 37

Q: With `Cc1ccc(COC(=O)N2CC[C@H](CNc3ncccn3)[C@H](F)C2)cc1` (racemic) as the molecule, how does the Bmax [16] read?
A: 1.5 pmol

Q: And the Bmax [17]?
A: 1.65 pmol

Q: And the Bmax [18]?
A: 1.41 pmol

Q: And the Bmax [19]?
A: 1.12 pmol

Q: What about the Bmax [20] of the same molecule?
A: 1.05 pmol

Q: And the Ratio [21]?
A: 15

Q: What about the Ratio [22] of the same molecule?
A: 19

Q: What about the Ratio [23] of the same molecule?
A: 15

Q: And the Ratio [24]?
A: 8

Q: And the Ratio [25]?
A: 18
